From ChEMBL document CHEMBL1132613 (J Med Chem, 1999)
Where “and” joins values, the source holds several entries; their conditions need not be identical. Identical values can stand only once.

Experiments:
Format in all cases: functional
[1] = molecular target: 5-hydroxytryptamine receptor 2A (Rattus norvegicus) (UniProt P14842); test: Efficacy against 5-hydroxytryptamine 2A receptor
[2] = system: Rattus norvegicus; test: Percentage of animals failing to emit 50 lever presses within 15 min in rats at a compound dose of 0.1 mg/kg
In short: (§1)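 Two-lever drug discrimination in male Sprague–Dawley rats (200–220 g at start), trained against saline on LSD tartrate (0.08 mg/kg), DOI HCl (0.4 mg/kg) or LY293284 (0.025 mg/kg). FR50 food-pellet reinforcement, levers counterbalanced, 15-min sessions at 22–24 °C. %D is the share of tested rats not completing 50 lever presses within 15 min.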

[3] = system: Rattus norvegicus; test: Percentage of animals failing to emit 50 lever presses within 15 min in rats at a compound dose of 0.2 mg/kg; in short: as §1
[4] = system: Rattus norvegicus; test: Percentage of animals failing to emit 50 lever presses within 15 min in rats at a compound dose of 0.4 mg/kg; in short: as §1
[5] = system: Rattus norvegicus; test: Percentage of animals emitting >80% of lever presses in rats at a compound dose of 0.28 uM/Kg
In short: (§2)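 Male Sprague–Dawley rats (200–220 g) in a two-lever, FR50 food-reinforced task. Rats were trained to discriminate saline from LSD tartrate (0.08 mg/kg), DOI HCl (0.4 mg/kg) or LY293284 (0.025 mg/kg) in 15-min sessions. %SDL is the share of rats making over 80% of presses on the drug lever. %D is the share failing to make 50 presses within 15 min. ED50 by Litchfield–Wilcoxon log-probit.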

[6] = system: Rattus norvegicus; test: Percentage of animals emitting >80% of lever presses in rats at a compound dose of 0.56 uM/Kg; in short: as §2
[7] = system: Rattus norvegicus; test: Percentage of animals emitting >80% of lever presses in rats at a compound dose of 1.12 uM/Kg; in short: as §2
[8] = system: Rattus norvegicus; test: Percentage of animals failing to emit 50 lever presses within 15 min in at 0.01 mg/kg dose; in short: as §1
[9] = system: Rattus norvegicus; test: Percentage of animals failing to emit 50 lever presses within 15 min in rats at 0.02 mg/kg dose; in short: as §1
[10] = system: Rattus norvegicus; test: Percentage of animals failing to emit 50 lever presses within 15 min in rats at 0.04 mg/kg dose; in short: as §1
[11] = system: Rattus norvegicus; test: Percentage of animals failing to emit 50 lever presses within 15 min in rats at 0.08 mg/kg dose; in short: as §1
[12] = system: Rattus norvegicus; test: Percentage of animals emitting >80% of lever presses in rats at 0.01 mg/kg dose; in short: as §2
[13] = system: Rattus norvegicus; test: Percentage of animals emitting >80% of lever presses in rats at 0.02 mg/kg dose; in short: as §2
[14] = system: Rattus norvegicus; test: Percentage of animals emitting >80% of lever presses in rats at 0.04 mg/kg dose; in short: as §2
[15] = system: Rattus norvegicus; test: Percentage of animals emitting >80% of lever presses in rats at 0.08 mg/kg dose; in short: as §2

Chain of 5-hydroxytryptamine receptor 2A (Rattus norvegicus) (P14842 whole entry): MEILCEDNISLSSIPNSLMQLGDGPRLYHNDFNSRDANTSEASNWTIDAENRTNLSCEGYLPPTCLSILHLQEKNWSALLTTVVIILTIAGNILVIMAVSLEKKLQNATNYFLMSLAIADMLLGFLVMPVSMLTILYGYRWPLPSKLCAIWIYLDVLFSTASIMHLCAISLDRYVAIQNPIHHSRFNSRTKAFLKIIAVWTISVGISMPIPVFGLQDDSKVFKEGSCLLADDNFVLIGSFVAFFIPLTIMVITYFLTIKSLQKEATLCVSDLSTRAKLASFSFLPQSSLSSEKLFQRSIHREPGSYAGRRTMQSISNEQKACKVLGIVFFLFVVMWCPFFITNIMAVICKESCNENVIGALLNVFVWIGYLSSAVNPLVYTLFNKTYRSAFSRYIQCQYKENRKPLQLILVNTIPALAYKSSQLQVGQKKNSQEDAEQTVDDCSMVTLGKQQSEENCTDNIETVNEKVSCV

Structure (SMILES) | ED50 [1] | D [2] [%] | D [3] [%] | D [4] [%] | SDL [5] [%] | SDL [6] [%] | SDL [7] [%] | D [8] [%] | D [9] [%] | D [10] [%] | D [11] [%] | SDL [12] [%] | SDL [13] [%] | SDL [14] [%] | SDL [15] [%]
COc1cc(CC(C)N)c(OC)cc1I (stereo unspecified) | 0.3 µmol.kg-1 and 0.11 mg/kg | 0 | 10 | 0 | 56 | 89 | 100 | – | – | – | – | – | – | – | –
CCN(CC)C(=O)[C@@H]1C=C2c3cccc4[nH]cc(c34)C[C@H]2N(C)C1 [LYSERGIDE] | 0.037 µmol.kg-1 and 0.016 mg/kg | – | – | – | – | – | – | 0 | 7 | 0 | 0 | 31 | 62 | 81 | 100
